One may read the Ki as a dissociation constant, usually derived from enzyme kinetics or from competition with a known ligand.

Ends that are not written are not given here. Oregon Green 488 = Oregon Green 488 fluorophore

For one test, the system named is PICK1 PDZ domain. The settings on record: in words, ref [39], cited from earlier work.
In test [1] the test system is PKCα. Kind of test: In vitro phosphorylation by PKCα. Format: biochemical. The settings on record: in words. Put shortly:
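About 3 μg of purified untagged PICK1 variant was mixed with reaction buffer (Tris pH 7.5, MgCl2, CaCl2), PKC lipid activator, 10 ng PKCα and 2 μCi [γ-32P]ATP, then incubated 30 min at 30 °C. Reactions were stopped on ice with SDS loading buffer and run on SDS-PAGE. 32P and Coomassie bands were quantified, and the phosphorylation/protein density ratio was expressed relative to WT (100%). Mean ± SE, 3–5 experiments.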

For test [2], the system named is PKCα. Kind of test: In vitro phosphorylation by PKCα after preincubation with lipid vesicles. As to conditions: with vs without vesicles. The test is classed as biochemical. Put shortly: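 Purified untagged PICK1 (~3 μg) was preincubated 30 min on ice with 3 μg Folch fraction type I vesicles extruded to 100 nm, or without vesicles. It was then phosphorylated with 10 ng PKCα, PKC lipid activator, Mg2+/Ca2+ Tris reaction buffer (pH 7.5) and 2 μCi [γ-32P]ATP for 30 min at 30 °C. Read-out was 32P band density over Coomassie protein density.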

Test [3] addresses T1, PICK1 S77A, rat (rat, UniProt Q9EP80 1-416, S77A). Kind of test: fluorescence polarisation. Background: In fluorescence polarisation assays a small probe gives low polarisation when free and higher when bound to something large.
Test [4] deals with T2, PICK1 S77D, rat (phosphomimic) (rat, UniProt Q9EP80 1-416, S77D). Description: fluorescence polarisation.
T2 sequence (Q9EP80 whole entry S77D): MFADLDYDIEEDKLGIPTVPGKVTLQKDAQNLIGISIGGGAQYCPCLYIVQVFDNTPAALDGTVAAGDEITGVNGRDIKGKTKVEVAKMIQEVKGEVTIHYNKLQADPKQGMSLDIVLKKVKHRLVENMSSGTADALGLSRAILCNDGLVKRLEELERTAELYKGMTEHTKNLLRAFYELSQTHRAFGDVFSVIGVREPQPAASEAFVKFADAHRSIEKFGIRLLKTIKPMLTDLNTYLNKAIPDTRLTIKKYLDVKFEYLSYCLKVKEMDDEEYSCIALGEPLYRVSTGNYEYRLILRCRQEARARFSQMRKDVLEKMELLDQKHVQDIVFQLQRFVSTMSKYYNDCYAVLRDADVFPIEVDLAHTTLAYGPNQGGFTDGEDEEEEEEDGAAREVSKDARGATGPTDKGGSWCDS
Test [5] deals with T3, PICK1 WT (protein interacting with C-kinase 1), rat (rat, UniProt Q9EP80 1-416). Description: fluorescence polarisation.
T3 sequence (Q9EP80 whole entry): as the sequence (Q9EP80 whole entry S77D) above, with D77S counted along it
For test [6], the target named is T1, PICK1 S77A, rat. Description: fluorescence polarisation. This is another data set of the same source.
Test [7] concerns the target T2, PICK1 S77D, rat (phosphomimic). Description: fluorescence polarisation. The source holds these as a separate data set.
Test [8] deals with T3, PICK1 WT (protein interacting with …). Kind of test: fluorescence polarisation. This is another data set of the same source.

T1 sequence (Q9EP80 whole entry S77A): as the sequence (Q9EP80 whole entry S77D) above, with D77A counted along it

Turning to EVRQFTLRHWLKD [DAT C13 V to D], in the test on PICK1 PDZ domain (last residue changed to aspartate), the “interaction with the PICK1 PDZ domain” value is “disrupts the interaction with the PICK1 PDZ domain”.

Take “OrG DAT C13: DAT C13 with an additional N-terminal cysteine residue coupled to the fluorophore Oregon Green 488 (C(Oregon Green 488)EVRQFTLRHWLKV)”: the “affinity for the PICK1 PDZ domain” value in the test with PICK1 PDZ domain is given as “highest affinity reported for the PICK1 PDZ domain”.

Take “PICK1 A87L: PICK1 mutant (A87L) that cannot accommodate a peptide in the PDZ binding pocket”: the “PKCα phosphorylation compared with PICK1 WT” value with PKCα [1] (n=3-5) is “phosphorylated to the same level as WT”.

Consider “PICK1 WT: purified rat PICK1, cleaved from GST with thrombin”, for which the “fold increase in phosphorylation on addition of lipid vesicles” value in the test on PKCα [2] is “approximately 10 fold”. In the test on PKCα [1] (SDS-PAGE, 32P autoradiography, n=3), the “PKCα in vitro phosphorylation” value was “PICK1 is a substrate for PKCα”.

Consider NPQFVHPILQSAV [PKCα C13 (13 C-terminal residues of human protein kinase Cα)], for which the Ki was 28 µM in the test with PICK1 S77A, rat [3]; 29 µM in [4]; 49 µM in [5].

Regarding C(Oregon Green 488)EVRQFTLRHWLKV [OrG DAT C13 (DAT C13 with an additional N-terminal cysteine coupled to Oregon Green 488)], the binding result in the test with PICK1 S77A, rat [6] was “binds”; in [7], “binds”; in test [8], “binds”.

With EVRQFTLRHWLKV [DAT C13 (13 C-terminal residues of the human dopamine transporter)], the Ki was determined as 1.5 µM with PICK1 S77A, rat [3]; 1.1 µM in test [4]; 1.05 µM in test [5].

With EGYNVYGIESVKI [GluA2 C13 (13 C-terminal residues of human GluA2)], the Ki stood at 9.8 µM in the test with PICK1 S77A, rat [3]; 8.8 µM in test [4]; 7.6 µM in test [5].
